ChEMBL document CHEMBL4477182, “Evaluation of the Intestinal Absorption Mechanism of Casearin X in Caco-2 Cells with Modified Carboxylesterase Activity” (J Nat Prod, 2016)

Legend:
[1] = Cytotoxicity against human Caco2 cells assessed as cell viability at 1 uM after 5 hrs by MTT assay relative to control; format: cell-based; conditions: Caco-2 cells, read-out: Activity
Outline: (§1)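 Caco-2 cells (passage 60−65) seeded at 1.14 × 10^5 cells/cm2, grown 24 h, then exposed in transport buffer (pH 7.4) to 1, 2, 3, 4, 5 and 10 μM for 5 h at 37 °C, 8% CO2. After a DPBS wash, MTT was added for 2 h. A 1% DMSO blank gave background. n = 18; ANOVA with Bonferroni test.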

[2] = Cytotoxicity against human Caco2 cells assessed as cell viability at 2 uM after 5 hrs by MTT assay relative to control; format: cell-based; conditions: Caco-2 cells, read-out: Activity; outline: as §1
Caco-2 = test: Cytotoxicity against human Caco2 cells assessed as reduction in cell viability after 5 hrs by MTT assay; format: cell-based; conditions: caco-2, 5 h; outline: as §1
[3] = Permeability from apical to basolateral side in human Caco2 cells assessed as drug recovery at 2 uM after 10 mins in absence of CES inhibitor BNPP by LC-MS method; format: ADME, cell-based; conditions: Caco-2, read-out: Drug recovery
Outline: (§2)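 Caco-2 monolayers grown 19−21 days on Transwell inserts. Pretreated 40 min at 37 °C with 200 μM BNPP in HBSS on both sides, or sham HBSS, then 40 min DMEM washout. Monolayers with TEER >250 Ω cm2 were dosed at 2 μM (1% DMSO) on the donor side; basolateral buffer had 4% FBS. Shaken at 37 °C. Buffer, cell and plastic extracts at 10, 60 and 120 min were measured by LC-MS for total recovery; mean(SD), n = 3.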

[4] = Permeability from apical to basolateral side in human Caco2 cells assessed as drug recovery at 2 uM after 60 mins in absence of CES inhibitor BNPP by LC-MS method; format: ADME, cell-based; conditions: Caco-2, read-out: Drug recovery; outline: as §2
[5] = Permeability from apical to basolateral side in human Caco2 cells assessed as drug recovery at 2 uM after 120 mins in absence of CES inhibitor BNPP by LC-MS method; format: ADME, cell-based; conditions: Caco-2, read-out: Drug recovery; outline: as §2
[6] = Permeability from apical to basolateral side in human Caco2 cells assessed as drug recovery at 2 uM after 10 mins in presence of CES inhibitor BNPP by LC-MS method; format: ADME, cell-based; conditions: Caco-2, with BNPP (CES inhibitor), concentration not stated, read-out: Drug recovery; outline: as §2
[7] = Permeability from apical to basolateral side in human Caco2 cells assessed as drug recovery at 2 uM after 60 mins in presence of CES inhibitor BNPP by LC-MS method; format: ADME, cell-based; conditions: Caco-2, with BNPP (CES inhibitor), concentration not stated, read-out: Drug recovery; outline: as §2
[8] = Permeability from apical to basolateral side in human Caco2 cells assessed as drug recovery at 2 uM after 120 mins in presence of CES inhibitor BNPP by LC-MS method; format: ADME, cell-based; conditions: Caco-2, with BNPP (CES inhibitor), concentration not stated, read-out: Drug recovery; outline: as §2
[9] = Permeability from basolateral to apical side in human Caco2 cells assessed as drug recovery at 2 uM after 10 mins in absence of CES inhibitor BNPP by LC-MS method; format: ADME, cell-based; conditions: Caco-2, read-out: Drug recovery; outline: as §2
[10] = Permeability from basolateral to apical side in human Caco2 cells assessed as drug recovery at 2 uM after 60 mins in absence of CES inhibitor BNPP by LC-MS method; format: ADME, cell-based; conditions: Caco-2, read-out: Drug recovery; outline: as §2
[11] = Permeability from basolateral to apical side in human Caco2 cells assessed as drug recovery at 2 uM after 120 mins in absence of CES inhibitor BNPP by LC-MS method; format: ADME, cell-based; conditions: Caco-2, read-out: Drug recovery; outline: as §2
[12] = Permeability from basolateral to apical side in human Caco2 cells assessed as drug recovery at 2 uM after 10 mins in presence of CES inhibitor BNPP by LC-MS method; format: ADME, cell-based; conditions: Caco-2, with BNPP (CES inhibitor), concentration not stated, read-out: Drug recovery; outline: as §2
[13] = Permeability from basolateral to apical side in human Caco2 cells assessed as drug recovery at 2 uM after 60 mins in presence of CES inhibitor BNPP by LC-MS method; format: ADME, cell-based; conditions: Caco-2, with BNPP (CES inhibitor), concentration not stated, read-out: Drug recovery; outline: as §2
[14] = Permeability from basolateral to apical side in human Caco2 cells assessed as drug recovery at 2 uM after 120 mins in presence of CES inhibitor BNPP by LC-MS method; format: ADME, cell-based; conditions: Caco-2, with BNPP (CES inhibitor), concentration not stated, read-out: Drug recovery; outline: as §2
CE2 (cocaine esterase) [15] = biological target: T1, CE2 (cocaine esterase) (Homo sapiens, UniProt O00748); test: Drug metabolism assessed as human CE2-mediated compound hydrolysis at 1 uM incubated for 30 mins measured every 5 mins by LC-MS analysis; format: ADME; conditions: human CE2 enzyme, read-out: Drug metabolism
T1 sequence (O00748 whole entry): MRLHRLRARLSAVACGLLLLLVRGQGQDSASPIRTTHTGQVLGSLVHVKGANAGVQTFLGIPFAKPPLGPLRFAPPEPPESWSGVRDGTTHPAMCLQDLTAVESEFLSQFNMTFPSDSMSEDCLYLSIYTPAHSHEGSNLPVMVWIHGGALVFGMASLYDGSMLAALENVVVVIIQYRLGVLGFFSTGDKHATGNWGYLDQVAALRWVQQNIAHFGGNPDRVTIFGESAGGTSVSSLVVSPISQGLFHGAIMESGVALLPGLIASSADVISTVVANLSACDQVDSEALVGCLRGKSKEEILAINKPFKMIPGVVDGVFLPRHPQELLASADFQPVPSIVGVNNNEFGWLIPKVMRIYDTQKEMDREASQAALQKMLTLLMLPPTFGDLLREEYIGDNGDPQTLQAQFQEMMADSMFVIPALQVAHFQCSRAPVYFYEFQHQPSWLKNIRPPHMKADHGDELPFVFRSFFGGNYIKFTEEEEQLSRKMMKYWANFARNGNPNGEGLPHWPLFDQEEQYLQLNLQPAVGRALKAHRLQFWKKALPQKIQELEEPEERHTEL
Outline: (§3)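 Purified human hCE2 (0.2 μg/mL) in 90 mM KH2PO4, 40 mM KCl, pH 7.3, preincubated 5 min at 37 °C. Reaction started with 1 μM substrate (0.1% DMSO final) and sampled every 5 min to 30 min, in triplicate. Quenched with ice-cold acetonitrile and quantified by LC-MS (SIM, m/z 555 Na adduct). Half-life = ln 2 / slope of ln % remaining versus time.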

CE2 (cocaine esterase) [16] = biological target: T1, CE2 (cocaine esterase); test: Drug metabolism assessed as human CE2-mediated compound hydrolysis by measuring compound half life at 1 uM incubated for 30 mins by LC-MS analysis; format: ADME; conditions: human CE2 enzyme; outline: as §3
Cocaine esterase = biological target: T2, Cocaine esterase (Homo sapiens, UniProt O00748); test: Drug metabolism assessed as human CE2-mediated compound hydrolysis by measuring specific activity of enzyme per mg of protein at 1 uM incubated for 30 mins; format: ADME; conditions: 0.5 h; outline: as §3
T2 sequence (O00748 whole entry): T1 sequence (O00748 whole entry)

## C=C/C(C)=C\C[C@]1(C)[C@H](C)C[C@H](O)[C@@]23C(=C[C@H](OC(=O)CCC)C[C@@H]12)[C@@H](OC(=O)CCC)O[C@H]3OC(C)=O
[1]
  viability at 5 h, 1 µM: 98.9%
[2]
  viability at 5 h, 2 µM: 97.9%
Caco-2
  Activity: Dose-dependent effect
[3]
  recovery at 10 min, 2 µM: 68.4%
[4]
  recovery at 1 h, 2 µM: 33.3%
[5]
  recovery at 2 h, 2 µM: 12%
[6]
  recovery at 10 min, 2 µM: 85.4%
[7]
  recovery at 1 h, 2 µM: 87.2%
[8]
  recovery at 2 h, 2 µM: 87.4%
[9]
  recovery at 10 min, 2 µM: 74.4%
[10]
  recovery at 1 h, 2 µM: 46.5%
[11]
  recovery at 2 h, 2 µM: 27.6%
[12]
  recovery at 10 min, 2 µM: 93.9%
[13]
  recovery at 1 h, 2 µM: 89.3%
[14]
  recovery at 2 h, 2 µM: 92.9%
CE2 (cocaine esterase) [15]
  metabolised at 0.5 h, 1 µM: 30%
CE2 (cocaine esterase) [16]
  half-life at 1 µM: 49.5 min
Cocaine esterase
  Drug metabolism: 55.8 pmol/min
